Read-outs that look alike come from different tables or passages of the source.
Key:
CSP1 = biological target: T1, CSP1 (Chilo suppressalis, UniProt V9PY22); format: binding; settings: for activity at 30 µM: pH 7.4, read-out: CSP1 Intensity %; for IC50: read-out: CSP1 IC50, displacement of 1-NPN, ligand 2–30 µM; for Ki: read-out: CSP1 Ki, competitive binding with 1-NPN
T1 sequence (V9PY22 18-122): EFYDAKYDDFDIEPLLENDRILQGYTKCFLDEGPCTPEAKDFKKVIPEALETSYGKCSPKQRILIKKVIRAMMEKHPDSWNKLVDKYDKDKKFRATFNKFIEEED
Method in brief: (§1)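 Mature CSP cDNA in pET-30a(+), expressed in E. coli, purified, His-tag cleaved with enterokinase. […] Competition: 2 µM protein plus 2 µM 1-NPN in 50 mM Tris–HCl, titrated with 1 mM odorant stock to 2–30 µM final. Excitation 337 nm, emission 400–460 nm, three replicates.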

CSP2 = format: binding, Chilo suppressalis; settings: for IC50: read-out: CSP2 IC50, displacement of 1-NPN, ligand 2–30 µM; for Ki: read-out: CSP2 Ki, competitive binding with 1-NPN
CSP3 = biological target: T2, CSP3 (Chilo suppressalis, UniProt V9PY40); format: binding; settings: for activity at 30 µM: pH 7.4, read-out: CSP3 Intensity %; for IC50: read-out: CSP3 IC50, displacement of 1-NPN, ligand 2–30 µM; for Ki: read-out: CSP3 Ki, competitive binding with 1-NPN
T2 sequence (V9PY40 19-126): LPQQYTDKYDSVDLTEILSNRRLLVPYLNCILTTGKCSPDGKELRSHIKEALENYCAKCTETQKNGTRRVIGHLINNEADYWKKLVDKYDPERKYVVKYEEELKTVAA
Method in brief: as §1

adult C. suppressalis = settings: ref Wei et al. 2013, Khuhro et al. 2017a; cited from earlier work

| Compound | activity at 30 µM (CSP1) [%] | IC50 (CSP2) [µM] | activity at 30 µM (CSP3) [%] | Ki (CSP2) [µM] | IC50 (CSP1) [µM] | IC50 (CSP3) [µM] | also measured |
| --- | --- | --- | --- | --- | --- | --- | --- |
| CCCCCCCCC=O [1-Nonaldehyde] | 74.1 | > 30 | 75 ± 2.3 |  |  |  |  |
| CC=CC=CCO [2,4 hexadienol] | 85.8 | 18.4 | 53.5 ± 1.87 | 15.8 |  |  |  |
| CCCCCC(C)O (stereo not shown) [2-Heptanol] | 48.9 | 10.8 | 91.8 ± 1.7 | 9.25 |  |  | Ki (CSP2; listed as 2-heptanol): ≤ 10 µM |
| CCCCCC(C)=O [2-Heptanone] | 49.3 ± 1.89 | > 30 | 82 ± 3.87 |  |  |  |  |
| CCCCCCCCCCCCCC(C)=O [2-Pentadecanone] | 27.9 ± 2.11 | 23.6 | 67.6 ± 0.91 | 20.3 |  |  |  |
| CCCCCCCCCCCC(C)=O [2-Tridecanone] | 24.8 ± 1.61 | 24.3 | 72.8 ± 2.06 | 20.9 |  |  |  |
| C[C@@H]1CC[C@H]2C(C)(C)[C@H]3C[C@@]12CC[C@@]3(C)O [(+)-Cedrol] | 47.2 ± 1.16 | 10.7 | 45.2 ± 1.9 | 9.22 |  |  | Ki (CSP2; listed as (+)-cedrol): ≤ 10 µM |
| O=Cc1ccccc1 [Benzaldehyde] | 34.2 ± 2.35 | 28.5 | 44.2 ± 3.53 | 24.5 |  |  |  |
| OCc1ccccc1 [Benzyl alcohol] | 67.5 ± 2.24 | > 30 | 84.1 ± 2.96 |  |  |  |  |
| CCC/C=C/C=O [E2-Hexenal] |  | > 30 |  |  | > 30 | > 30 |  |
| CCC/C=C/COC(C)=O [E2-Hexenyl acetate] |  | > 30 |  |  | > 30 | > 30 |  |
| CCC/C=C/CO [E2-hexenol] |  | > 30 |  |  | > 30 | > 30 |  |
| CC/C=C\CCO [E3-Hexenol] |  | > 30 |  |  | > 30 | > 30 |  |
| CCOC(=O)c1ccccc1 [Ethyl benzoates] |  | > 30 |  |  | > 30 | > 30 |  |
| CCCCCCO [Hexyl alcohol] | 64 ± 4.34 | > 30 | 67.7 ± 3.05 |  |  |  |  |
| CCCCCCCCCCCC(=O)O [Lauric acid] |  | > 30 |  |  | > 30 | > 30 |  |
| CCCCCCCCCCCC=O [Laurinaldehyde] |  | 19.3 |  | 16.6 | 11.8 | > 30 | Ki (CSP1): 9.16 µM; Ki (CSP1; listed as laurinaldehyde): ≤ 10 µM |
| CCCCC/C=C\C/C=C\CCCCCCCC(=O)O [Linoleic acid] | 55.6 ± 3.45 | 20.6 | 89.17 ± 0.88 | 17.7 |  |  |  |
| C=CC(C)=CCC=C(C)C [Ocimene] |  | > 30 |  |  | > 30 | > 30 |  |
| CCCCCCCC/C=C\CCCCCCCC(=O)O [Oleic acid] | 58.9 ± 2.59 | > 30 | 84.7 ± 2.37 |  |  |  |  |
| CCCCCCCCCCCCCCCC(=O)O [Palmitic acid] | 78.2 ± 0.93 | > 30 | > 100 |  |  |  |  |
| CCC/C=C\C=O [Z2-Hexenal] |  |  |  | 28.6 | 15.8 | > 30 | Ki (CSP1): 12.2 µM |
| CC/C=C\CCO [Z3-Hexenol] |  | 20.7 |  | 17.7 | > 30 | > 30 |  |
| CC/C=C\CCOC(C)=O [Z3-Hexenyl acetate] |  | > 30 |  |  | > 30 | > 30 |  |
| CCCCCC/C=C\CCCCCCCC=O [Z9-Hexadecenal] |  | 11.1 |  | 9.55 | 17.4 | 9.9 | Ki (CSP1): 13.5 µM; Ki (CSP3): 8.86 µM |
| CCCC/C=C\CCCCCCCCCC=O [Z11-Hexadecenal] |  | 10.3 |  | 8.89 | 20.9 | 6.96 | Ki (CSP1): 16.2 µM; Ki (CSP3): 6.23 µM |
| CCCC/C=C\CCCCCCCCCCCC=O [Z13-Octadecenal] |  | 20 |  | 17.2 | > 30 | 25.1 | Ki (CSP3): 22.5 µM |
| CC1=CC[C@H](C(C)C)C=C1 [α-Phellandrene] | 73 ± 2.46 | > 30 | 95.3 ± 1.58 |  |  |  |  |
| Farnesene |  | 24 |  | 20.4 | 27.6 | > 30 | electroantennographic (EAG) response (adult C. suppressalis): significant EAG response; binding affinity class for CSP1 (plant volatiles) (CSP1; criteria for plant volatiles): did not show high or moderate binding affinity; Ki (CSP1): 23.3 µM; binding affinity class for CSP2 (plant volatiles) (CSP2; criteria for plant volatiles): did not show high or moderate binding affinity; binding affinity class for CSP3 (plant volatiles) (CSP3; criteria for plant volatiles): did not show high or moderate binding affinity |

— article PMC6159316 (Journal of Insect Science, 2018)
